*1 amine or outer side, *2 acyl side, *3 side chain or, on linkers, in order; H or OH if unused. Where a SMILES comes first, the peptide text is derived from it. Bridges are numbered along the chain shown (N, C = ends). [ ]: non-standard residue; d: D form. X1 = O=C(CC1(S[*:2])CCCCC1)[*:1]; Orn = NCCC[C@H](N)C(=O)O

Test [1] deals with Rattus norvegicus. Nature of the test: In vivo anti-vasopressor activity in phenoxybenzamine-treated rats under urethane anesthesia is measured as effective dose. The format is functional. A digest of the protocol:
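Intravenous vasopressor assay in phenoxybenzamine-treated rats under urethane anaesthesia, agonist USP posterior pituitary reference standard. ED is the dose (nmol/kg) that reduces the response to 2x units of agonist to that of 1x unit given before antagonist. […] Means ± SE, number of assays given.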

Test [2] has as its system Rattus norvegicus. As to the kind of experiment: In vivo antidiuretic activity in rat measured as dose that reduced the response seen with 2x units of agonist to equal the response seen with 1x unit of agonist administered before antagonist. The format is functional, Urine. An outline of the steps: (§1)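 Antidiuretic assay in rats under ethanol anaesthesia against the USP posterior pituitary reference standard. Standard given 20 min after antagonist, or 10 min for analogues lacking agonism. Each peptide given at a high and a low dose. ED is the dose (nmol/kg) that cuts the response to 2x units of agonist to the response to 1x unit given before antagonist. […] Means ± SE, n assays.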

The nature of test [3]: Ratio of anti-vasopressor ED50 to antiantidiuretic ED50. Type of test: functional, Urine. A digest of the protocol:
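Ratio of antivasopressor ED to antiantidiuretic ED. Each ED is the dose (nmol/kg) that lowers the response to 2x units of agonist to that of 1x unit before antagonist. Measured in rats: vasopressor assay in phenoxybenzamine-treated, urethane-anaesthetised animals; antidiuretic assay under ethanol anaesthesia.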

The species named for test [4] is Rattus norvegicus. As to the kind of experiment: Anti-oxytocic activity on isolated rat uterus in presence of 0.5 mM of Mg2+. pA2 value is negative logarithm of effective dose (ED). Type of test: functional. The settings on record: read-out: pA2 (converted). A digest of the protocol: (§2)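 Isolated rat uterus, with USP posterior pituitary reference standard as agonist. Antagonism expressed as pA2.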

For test [5], the species on record is Rattus norvegicus. As to the kind of experiment: Anti-oxytocic activity on isolated rat uterus in absence of Mg2+. pA2 value is negative logarithm of effective dose (ED). Type of test: functional. As to conditions: read-out: pA2 (converted). A digest of the protocol: as §2
Test [6] deals with Rattus norvegicus. Nature of the test: Evaluated in vivo for logarithm effective dose (ED). The format is functional, organism-based.
For test [7], the species on record is Rattus norvegicus. As to the kind of experiment: Antidiuretic activity in rats and pA2 value is negative logarithm of effective dose (ED). The format is functional, organism-based. As to conditions: Urine, read-out: pA2 (converted). An outline of the steps: as §1

`CC[C@@H](C)[C@H]1NC(=O)CC2(CCCCC2)SSC[C@@H](C(=O)N2CCC[C@H]2C(=O)N[C@@H](CCCN=C(N)N)C(=O)NCC(N)=O)NC(=O)[C@H](CC(N)=O)NC(=O)[C@H](CCCN)NC(=O)[C@H](Cc2ccccc2)NC1=O`: the results for the ED in test [1] and in test [2] were 11.9 nmol/kg and 49 nmol/kg, respectively. Besides, the Ratio in test [3] amounted to 0.24.

Take `CC[C@@H](C)[C@H]1NC(=O)CC2(CCCCC2)SSC[C@@H](C(=O)N2CCC[C@H]2C(=O)N[C@@H](CCCN=C(N)N)C(=O)NCC(N)=O)NC(=O)[C@H](CC(N)=O)NC(=O)[C@H](CC(N)=O)NC(=O)[C@H](Cc2ccccc2)NC1=O`: the ED in test [1] is given as 3.9 nmol/kg; in test [2], 25 nmol/kg. For the same molecule, in test [3], the Ratio stood at 0.16.

With `CC[C@@H](C)[C@H]1NC(=O)CC2(CCCCC2)SSC[C@@H](C(=O)N2CCC[C@H]2C(=O)N[C@@H](CCCN=C(N)N)C(=O)NCC(N)=O)NC(=O)[C@H](CC(N)=O)NC(=O)[C@H](C(C)C)NC(=O)[C@H](Cc2ccccc2)NC1=O`, in test [3], the Ratio is on record as 12.

As to `CC[C@@H](C)[C@H]1NC(=O)CC2(CCCCC2)SSC[C@@H](C(=O)N2CCC[C@H]2C(=O)N[C@@H](CCCN=C(N)N)C(=O)NCC(N)=O)NC(=O)[C@H](CC(N)=O)NC(=O)[C@H](Cc2ccccc2)NC(=O)[C@H](Cc2ccccc2)NC1=O`, the results for the Kb in test [4] and in test [5] were 120 nM and 74.1 nM, respectively.

In test [6], `CC[C@@H](C)[C@H]1NC(=O)CC2(CCCCC2)SSC[C@@H](C(=O)N2CCC[C@H]2C(=O)N[C@@H](CCCN=C(N)N)C(=O)NCC(N)=O)NC(=O)[C@H](CC(N)=O)NC(=O)[C@H](CC2CCCCC2)NC(=O)[C@H](Cc2ccccc2)NC1=O` [listing 1 of 2 here] had an in vivo pA2 effective dose (as concentration) of 0.275 µM. Further, the Kb was 229 nM in test [7], 81.3 nM in test [4] and 36.3 nM in test [5].

On to `CC[C@@H](C)[C@H]1NC(=O)CC2(CCCCC2)SSC[C@@H](C(=O)N2CCC[C@H]2C(=O)N[C@@H](CCCN=C(N)N)C(=O)NCC(N)=O)NC(=O)[C@H](CC(N)=O)NC(=O)[C@H](CC2CCCCC2)NC(=O)[C@H](Cc2ccccc2)NC1=O` [listing 2 of 2 here], for which the ED in test [1] amounted to 19.1 nmol/kg; in test [2], 15.6 nmol/kg. The Ratio in test [3] was found to be 1.2.

With `CC[C@@H](C)[C@H]1NC(=O)CC2(CCCCC2)SSC[C@@H](C(=O)N2CCC[C@H]2C(=O)N[C@@H](CCCN=C(N)N)C(=O)NCC(N)=O)NC(=O)[C@H](CC(N)=O)NC(=O)[C@H](CO)NC(=O)[C@H](Cc2ccccc2)NC1=O`, the ED turned out to be 45 nmol/kg in test [1] and 4.6 nmol/kg in test [2]. Also, in test [3], the Ratio is recorded as 10.

Take `CC[C@@H](C)[C@H]1NC(=O)CC2(CCCCC2)SSC[C@@H](C(=O)N2CCC[C@H]2C(=O)N[C@@H](CCCN=C(N)N)C(=O)NCC(N)=O)NC(=O)[C@H](CC(N)=O)NC(=O)[C@H](CCCCN)NC(=O)[C@H](Cc2ccccc2)NC1=O` [listing 1 of 2 here]: the values for the Kb in test [7], in test [4] and in test [5] were 174 nM, 251 nM and 79.4 nM, respectively.

In test [2], `CC[C@@H](C)[C@H]1NC(=O)CC2(CCCCC2)SSC[C@@H](C(=O)N2CCC[C@H]2C(=O)N[C@@H](CCCN=C(N)N)C(=O)NCC(N)=O)NC(=O)[C@H](CC(N)=O)NC(=O)[C@H](CCCCN)NC(=O)[C@H](Cc2ccccc2)NC1=O` [listing 2 of 2 here] had an ED of 11.9 nmol/kg.

For the molecule `CC[C@@H](C)[C@H]1NC(=O)CC2(CCCCC2)SSC[C@@H](C(=O)N2CCC[C@H]2C(=O)N[C@@H](CCCN=C(N)N)C(=O)NCC(N)=O)NC(=O)[C@H](CC(N)=O)NC(=O)[C@H](CC(C)C)NC(=O)[C@H](Cc2ccccc2)NC1=O`, the figures for the ED in test [1] and in test [2] were 12.4 nmol/kg and 11 nmol/kg, respectively. Moreover, in test [3], the Ratio is 1.1.

For `NCCC[C@@H]1NC(=O)[C@H](Cc2ccccc2)NC(=O)[C@@H](Cc2ccccc2)NC(=O)CC2(CCCCC2)SSC[C@@H](C(=O)N2CCC[C@H]2C(=O)N[C@@H](CCCN=C(N)N)C(=O)NCC(N)=O)NC(=O)[C@H](CC(N)=O)NC1=O` ([dF]F[Orn]NCPRG-NH2; linker N-5 via X1), the ED in test [1] was 1.9 nmol/kg; in test [2] it was 21.3 nmol/kg. Besides, the Ratio in test [3] is reported as 0.09.

The record behind these values is ChEMBL document CHEMBL1122629, “Potent and selective antagonists of the antidiuretic responses to arginine-vasopressin based on modifications of [1-(beta-mercapto-beta,beta-pentamethylenepropionic acid),2-D-isoleucine,4- valine]arginine-vasopressin at position 4” (J Med Chem, 1984).
